The list is not random: actives were taken first. Their share in the collection is about 2.7%.
NR2E3 ag-1 = agonists of human NR2E3 nuclear receptor; 360,000 compounds, 0.35% hits; inhibition of corepressor binding, % at 3.98 µM; CHO-S Gal4-NCOR/VP16-NR2E3 two-hybrid, luciferase; Q9Y5X4; AID 602229;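 active = inhibition above the mean of all tested compounds plus 3 SD, cut at about 70% in these data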;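 also: 0% = DMSO with NR2E3 transfected cells and 100% = cells lacking NR2E3 construct; higher means lower luciferase signal from less NR2E3 corepressor binding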
Target sequence (Q9Y5X4 whole entry, looked up, the tested form may be a part): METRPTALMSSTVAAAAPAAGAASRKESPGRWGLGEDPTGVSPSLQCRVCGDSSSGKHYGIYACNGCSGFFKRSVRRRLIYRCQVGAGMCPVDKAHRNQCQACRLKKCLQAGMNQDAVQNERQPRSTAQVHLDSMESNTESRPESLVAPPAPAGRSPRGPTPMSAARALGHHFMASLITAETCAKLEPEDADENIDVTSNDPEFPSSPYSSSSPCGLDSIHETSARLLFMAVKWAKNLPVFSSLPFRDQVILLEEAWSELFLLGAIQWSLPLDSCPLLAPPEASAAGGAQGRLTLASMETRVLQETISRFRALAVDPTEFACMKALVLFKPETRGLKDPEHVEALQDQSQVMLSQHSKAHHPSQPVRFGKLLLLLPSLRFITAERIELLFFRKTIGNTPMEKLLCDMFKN
MC4R ag barr = agonists of human melanocortin 4 receptor (MC4R) beta-arrestin. 360,000 compounds, 0.98% hits. U2OS MC4R beta-arrestin complementation, luminescence; percent of melanotan II response, DMSO zero. activation, % at 8.9 µM. P32245. AID 540308;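 active = activation above a per-plate cutoff, the mean activation of sample wells on that plate plus 3 SD, cut at about 8% in these data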
Target sequence (P32245 whole entry, looked up): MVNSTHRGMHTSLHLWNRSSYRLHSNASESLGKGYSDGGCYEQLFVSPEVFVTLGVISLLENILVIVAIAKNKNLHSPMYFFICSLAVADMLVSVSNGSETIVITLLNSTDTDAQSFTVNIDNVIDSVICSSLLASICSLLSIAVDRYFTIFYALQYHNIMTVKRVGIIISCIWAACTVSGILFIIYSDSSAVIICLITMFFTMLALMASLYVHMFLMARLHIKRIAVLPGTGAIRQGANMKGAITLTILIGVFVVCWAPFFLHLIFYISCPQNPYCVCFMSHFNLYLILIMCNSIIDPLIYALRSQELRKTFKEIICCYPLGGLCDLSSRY
PG9 Ab binder = binds the HIV-1 gp120 antibody PG9; TR-FRET gp120-PG9 antibody binding; 360,000 compounds, 0.43% hits; AID 624416; inhibition, % at 6.7 µM; in the data active = inhibition above about 8.5%
Rev-erbA mod = Rev-erb alpha (human) modulation | P20393 | Rev-erbα–FITC-DNA binding, fluorescence polarization, 90 min | activity, % at 10 µM | 370,000 compounds, 0.79% hits | AID 1259318;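 active = activity above about 14%, limit read from the data; passing the limit was not always enough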;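 also: 0% = DMSO wells with 35 nM protein and 100% = DMSO wells with 750 nM protein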
MC4R antag cAMP = antagonists of human melanocortin 4 receptor (MC4R). inhibition, % at 6.5 µM. P32245. MC4R-expressing cells, MTII-stimulated cAMP, LANCE TR-FRET. 360,000 compounds, 0.48% hits;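 active = inhibition above its plate's cutoff, the mean of tested wells on that plate plus 3 SD, cut at about 29% in these data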;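 also: 0% = Melanotan II alone and 100% = Melanotan II plus saturating MCL0020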
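Material: human MC4R-expressing U2OS cells. Probe or stimulus: Melanotan II challenge. Dosing: 6.5 µM single dose. Times: 30-min compound, 1-h challenge, 1-h detection, room temperature. Technique: TR-FRET with Eu-cAMP and labeled anti-cAMP, 671 nm. Replication: singlicate.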
NR2E3 ag-2 = activates human photoreceptor nuclear receptor NR2E3; GST-NR2E3/biotin-RetCOR TR-FRET, 1536-well; inhibition of corepressor binding, % at 4.78 µM; 320,000 compounds, 0.12% hits;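 active = percent inhibition above the cutoff of mean plus 3 SD of all tested compounds, set per screening campaign, cut at about 20% in these data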;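 also: 0% = DMSO wells and 100% = biotin wells as full block of FRET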
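System: GST-tagged NR2E3 plus biotinylated RetCOR corepressor; Amount: 1.35 nM GST-tagged NR2E3 final; Dosing: single nominal compound dose of 4.8 µM; Schedule: 5 h incubation at 4 °C; Technique: TR-FRET with europium anti-GST and streptavidin-D2, 340 nm excitation; Controls: biotin wells as high control, 0.6% DMSO wells as low control.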
NR2E3 ag confirm = confirmation of human NR2E3 agonists | CHO-S mammalian two-hybrid NR2E3-NCOR, luciferase luminescence | inhibition, % at 3.98 µM | 2,300 compounds, 51% hits | shares compounds with NR2E3 ag-1;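 active = average inhibition above a cutoff equal to the mean inhibition of all tested compounds plus one SD, cut at about 70% in these data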;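 also: 0% = DMSO in NR2E3 cells and 100% = DMSO in cells lacking NR2E3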
VP16 counter = reduces GAL4-VP16 reporter signal in NR2E3 counterscreen; shares compounds with NR2E3 ag-1; CHO-S GAL4-VP16 luciferase reporter, luminescence; inhibition, % at 3.98 µM; 2,300 compounds, 29% hits;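 active = mean inhibition above a cutoff equal to the average over all tested compounds plus one standard deviation, cut at about 70% in these data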;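 also: luciferase from a UAS reporter driven by GAL4-VP16 transactivation; 0% = DMSO with VP16-transfected cells and 100% = DMSO with cells lacking VP16; higher means less reporter light so more repression of VP16 activity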
* = called active by the depositor; · = not tested or not shown.

SMILES | NR2E3 ag-1 | MC4R ag barr | PG9 Ab binder | Rev-erbA mod | MC4R antag cAMP | NR2E3 ag-2 | NR2E3 ag confirm | VP16 counter
CC(C)(C)c1nn(-c2ccccc2)c2[nH]c(=O)c(CNCc3ccco3)cc12 | -3 | 2 | -1 | 1 | 8 | 1 | · | ·
CCS(=O)(=O)N1CCc2nc(-c3ccccc3)sc2C1 | -198 | -1 | 2 | 1 | 1 | 2 | · | ·
O=S(=O)(c1ccc(Cl)cc1)N1CCN(c2ncnc3sccc23)CC1 | 95* | -2 | 0 | -8 | -1 | · | 94* | 72*
O=C(CSc1nc2ccccc2s1)Nc1ccc(Cl)c(C(=O)O)c1 | -32 | 1 | -2 | -9 | 1 | 2 | · | ·
CC1(C)Cc2c(C#N)c(N)n(-c3ccccc3)c(=S)c2CO1 | -31 | -1 | -1 | -5 | 6 | -3 | · | ·
N#Cc1c(SCC(N)=O)nc2c(c1-c1ccncc1)CCCC2 | -28 | -2 | -1 | 2 | 4 | 2 | · | ·
N#C/C(=C\c1ccc(OCCN2CCOCC2)cc1)C(=O)Nc1ccc(S(N)(=O)=O)cc1 | 3 | -3 | 0 | 1 | -4 | -4 | · | ·
Cn1c(=O)c2[nH]c(CCCCc3nc4ccccc4[nH]3)nc2n(C)c1=O | -16 | 1 | 0 | -4 | 4 | · | · | ·
CC(=O)Oc1ccc2c(=O)c(N3C(=O)c4ccccc4C3=O)c(C)oc2c1C | -6 | -1 | -1 | -4 | 22 | 1 | · | ·
N#C/C(=N\Nc1cccc(C(F)(F)F)c1)C(=O)c1csc(-c2cccnc2)n1 | 77* | -3 | 1 | -1 | 22 | -1 | 94* | 77*
CN(C)CCNc1nc2sc3c(c2c(=O)n1Cc1ccccc1)CCCCC3 | 18 | 1 | 1 | -9 | 1 | · | · | ·
S=C(NN=C(c1ccccc1)c1ccccn1)N(Cc1ccccn1)Cc1ccccn1 | 92* | 0 | -3 | -11 | 7 | · | 100* | 79*
CCOC(=O)C1=CC[C@@H](c2ccc([N+](=O)[O-])cc2)N(S(=O)(=O)c2ccc(C)cc2)[C@H]1c1ccccc1 | -18 | · | 0 | 1 | · | · | · | ·
O=C(COc1ccc(Br)cc1)N1CCN(S(=O)(=O)/C=C/c2ccccc2)CC1 | 2 | 1 | -3 | -2 | 10 | 2 | · | ·
CCCOc1ccc(N2C(=O)CC(N(Cc3ccccc3)N=O)C2=O)cc1 (centres undefined) | -7 | -1 | -1 | -4 | -3 | -2 | · | ·
COc1ccc(C)cc1NS(=O)(=O)c1ccc(-c2cnc(C3CC3)o2)cc1 | 103* | -2 | 0 | 9 | -15 | -1 | 57 | 59
S=C(NC1CCCCC1)N1CCC(C2C=NC=N2)CC1 (centres undefined) | -29 | 4 | 0 | 3 | 12 | · | · | ·
O=C(COC(=O)CCC1CCCC1)Nc1ccc(F)cc1Cl | 13 | 6 | -1 | -5 | -1 | 3 | · | ·
O=C(NCCCSc1ccccc1)c1cc(Br)ccc1O | 87* | -1 | -1 | -5 | 1 | · | 99* | 90*
COc1cccc(OC)c1C(=O)Nc1cccc(C(=O)Nc2cccc(C(=O)O)c2)c1 | -21 | -2 | -1 | 2 | 12 | -1 | · | ·
CN1CCN(C(=O)c2cc(COc3ccccc3)on2)[C@@H](c2ccccc2)C1 | -97 | -4 | -1 | -3 | 9 | 4 | · | ·
Cc1nc(N/N=C/c2cccc(F)c2)cc(N2CCOCC2)n1 | 49 | -1 | 0 | -4 | 3 | 2 | 21 | 13
CNc1snc(C)c1C(=O)OCC(=O)c1ccc(OC)c(F)c1 | 53 | 0 | -1 | -1 | -2 | 3 | 57 | 50
CC(C)c1ccc(CNc2nc(NCC3CC3)nc3ccsc23)cc1 | 64 | 5 | -1 | 4 | -1 | · | 48 | 45
COc1ccc(CCNc2ccc(N3C(=O)CC(C)C3=O)cc2[N+](=O)[O-])cc1OC (centres undefined) | 75* | -2 | 2 | 7 | -8 | 2 | 57 | 73*
SMILES | NR2E3 ag-1 | MC4R ag barr | PG9 Ab binder | Rev-erbA mod | MC4R antag cAMP | NR2E3 ag-2 | NR2E3 ag confirm | VP16 counter
CC1(C)Cc2nc3[nH]c(=S)n(-c4ccccc4)c(=O)c3cc2CO1 | 10 | -1 | 0 | -5 | 2 | -2 | · | ·
Cc1csc2c(N3CCN(C(=O)Nc4ccc(OC(F)(F)F)cc4)CC3)ncnc12 | 63 | 6 | -1 | 3 | 10 | 1 | 90* | 71*
Cc1cccc(C(=O)N/N=C/c2cc(Br)c(Br)o2)c1 | -25 | -1 | -3 | -3 | -13 | -4 | · | ·
O=[N+]([O-])c1cc(-c2ccccc2)cc([N+](=O)[O-])c1O | 79* | -2 | -1 | 13 | 3 | · | 100* | 89*
Cc1cc(CNC(=O)c2cccc([N+](=O)[O-])c2C)c2ccccc2n1 | 49 | -3 | 1 | -5 | 1 | 3 | 72* | 59
CCN(Cc1cn(Cc2ccc(C)cc2)nn1)S(=O)(=O)c1ccccc1Br | · | · | · | 1 | · | · | · | ·
c1csc(CNc2ccc3c(c2)OCCO3)c1 | 58 | -1 | -3 | -3 | 4 | 1 | 48 | 3
CC(=O)N/C(=N/c1nc(C)cc(C)n1)Nc1ccc(NC(C)=O)cc1 | -24 | -1 | -1 | -2 | 9 | 1 | · | ·
CCCCCCC[C@@H](C/C=C/CCC(=O)N(C)C/C(=C/Cl)C/C(=C\C(=O)N1C[C@H](O)CC1=O)OC)OC | 62 | 3 | -1 | 6 | 3 | · | 62 | 53
O=C1C(C=Nc2ccccc2O)=C(O)c2ccccc21 | -99 | 4 | -2 | 3 | -7 | 3 | · | ·
Cc1c(/C(O)=C2\C(=O)C(=O)N(CCN(C)C)C2c2cccnc2)cnn1-c1ccccc1 (centres undefined) | 10 | -1 | -2 | 2 | 9 | 0 | · | ·
COc1ccc(NC(=O)C[C@H]2C(=O)N(CCc3ccccc3)C[C@@H]2Cc2ccccc2)cc1 | 10 | -1 | -1 | -4 | 6 | · | · | ·
Cc1ccn2c(Nc3ccccc3)c(-c3ccccn3)nc2c1 | 68 | 0 | -1 | 3 | 6 | -2 | 91* | 64
N#Cc1cc2c(nc1SCC(=O)O)CCCCC2 | -5 | -3 | -1 | -3 | -2 | 4 | · | ·
COCc1ccc(C(=O)N2CCCC(N3CCN(c4ccc(F)cc4)CC3)C2)o1 (centres undefined) | 6 | -4 | 1 | -2 | 0 | 0 | · | ·
Cc1n[nH]c(=S)n(NC(=O)/C=C/C(=O)Nn2c(=S)[nH]nc(C)c2=O)c1=O | -40 | -1 | -1 | -7 | 3 | · | · | ·
S=C(NCCc1ccccc1)Nc1cccc2cnccc12 | 74* | 2 | -2 | 0 | -2 | 1 | 91* | 79*
O=C1CSC(=Nc2ccc(O)cc2)N1c1ccc(O)cc1 | -12 | -1 | 2 | -2 | 0 | 2 | · | ·

From PubChem
